Laboratory results from ChEMBL document CHEMBL1142437, “Constrained analogues of procaine as novel small molecule inhibitors of DNA methyltransferase-1” (J Med Chem, 2008).
Calls of active or inactive are those of the source. The rule behind the calls is not given here.

What follows are molecules tested on HL-60 (assay: Induction of chromosomal satellite repeats demethylation in human HL60 cells at 0.5 mM after 72 hrs).
Type: functional, cell-based
In short: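 HL60 human myeloid leukemia cells exposed 72 h to 0.5 mM drug in DMSO, DMSO (1%) as control. Methylation of chromosomal satellite repeats (C1S2) assessed by COBRA assay on genomic DNA.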
With `CCN(CC)CCOC(=O)c1ccc(N)cc1` the Activity was “Active”.
In the case of `O=[N+]([O-])c1ccc(C2=NC[C@H](CN3CCCC3)O2)cc1`, the Activity is reported as “Active”.

The molecules below were run against DNA (cytosine-5)-methyltransferase 1 (Homo sapiens) (UniProt P26358) (assay: Inhibition of human recombinant DNMT1 expressed in Sf9 cells).
DNA (cytosine-5)-methyltransferase 1 (Homo sapiens), sequence (P26358 whole entry): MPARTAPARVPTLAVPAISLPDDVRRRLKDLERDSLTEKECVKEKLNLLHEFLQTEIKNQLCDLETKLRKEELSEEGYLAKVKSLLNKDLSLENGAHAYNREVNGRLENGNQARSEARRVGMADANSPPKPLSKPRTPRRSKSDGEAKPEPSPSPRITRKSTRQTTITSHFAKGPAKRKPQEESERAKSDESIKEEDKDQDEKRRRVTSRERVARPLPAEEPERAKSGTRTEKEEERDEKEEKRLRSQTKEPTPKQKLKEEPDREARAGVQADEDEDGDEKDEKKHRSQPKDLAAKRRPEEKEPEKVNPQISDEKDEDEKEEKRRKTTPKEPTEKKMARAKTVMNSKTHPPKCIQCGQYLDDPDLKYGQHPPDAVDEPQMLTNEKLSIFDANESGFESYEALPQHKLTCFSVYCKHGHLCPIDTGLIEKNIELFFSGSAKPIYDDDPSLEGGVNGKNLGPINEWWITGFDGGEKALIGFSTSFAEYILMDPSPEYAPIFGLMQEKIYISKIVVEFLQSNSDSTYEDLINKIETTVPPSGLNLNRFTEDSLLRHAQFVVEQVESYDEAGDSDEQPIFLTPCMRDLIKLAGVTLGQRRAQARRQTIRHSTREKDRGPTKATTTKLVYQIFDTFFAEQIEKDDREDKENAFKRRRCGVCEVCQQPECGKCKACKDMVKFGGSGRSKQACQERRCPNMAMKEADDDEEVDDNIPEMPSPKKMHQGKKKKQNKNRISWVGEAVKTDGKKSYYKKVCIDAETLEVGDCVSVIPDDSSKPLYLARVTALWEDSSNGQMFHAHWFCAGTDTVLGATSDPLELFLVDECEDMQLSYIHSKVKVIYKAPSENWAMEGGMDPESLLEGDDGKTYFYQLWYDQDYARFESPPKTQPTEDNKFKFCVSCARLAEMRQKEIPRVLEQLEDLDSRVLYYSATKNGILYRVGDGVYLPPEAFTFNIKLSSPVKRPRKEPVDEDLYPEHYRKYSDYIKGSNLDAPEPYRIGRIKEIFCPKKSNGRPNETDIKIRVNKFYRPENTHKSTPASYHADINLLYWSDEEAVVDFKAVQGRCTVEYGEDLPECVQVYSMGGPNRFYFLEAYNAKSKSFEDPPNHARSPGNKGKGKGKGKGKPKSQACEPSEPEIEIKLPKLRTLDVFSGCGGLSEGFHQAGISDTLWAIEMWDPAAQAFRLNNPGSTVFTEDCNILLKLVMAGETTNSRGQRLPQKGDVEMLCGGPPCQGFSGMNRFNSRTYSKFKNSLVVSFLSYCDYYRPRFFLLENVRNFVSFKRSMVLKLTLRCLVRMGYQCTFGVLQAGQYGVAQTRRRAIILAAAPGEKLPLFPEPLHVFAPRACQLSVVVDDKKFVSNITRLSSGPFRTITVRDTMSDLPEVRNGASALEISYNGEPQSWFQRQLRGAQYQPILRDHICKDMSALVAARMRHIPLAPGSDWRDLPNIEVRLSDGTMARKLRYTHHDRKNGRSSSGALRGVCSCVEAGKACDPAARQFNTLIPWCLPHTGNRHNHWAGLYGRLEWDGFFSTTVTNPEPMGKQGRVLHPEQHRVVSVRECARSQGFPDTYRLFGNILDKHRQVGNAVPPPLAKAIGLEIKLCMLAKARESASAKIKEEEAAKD
For `O=[N+]([O-])c1ccc(C2=N[C@H](CN3CCCC3)CO2)cc1`, the Activity was “Active”.
`CCN(CC)C[C@@H]1COC(c2ccc([N+](=O)[O-])cc2)=N1` was tested, and the Activity was “Active”.
In the case of `CCN(CC)C[C@@H]1CN=C(c2ccc([N+](=O)[O-])cc2)O1`, the Activity is reported as “Active”.
`O=[N+]([O-])c1ccc(C2=NC[C@H](CN3CCCC3)O2)cc1` was tested, and the Activity was “Active”.
In the case of `O=[N+]([O-])c1ccc(C2=N[C@@H](CN3CCCC3)CO2)cc1`, the Activity is reported as “Active”.
In the case of `CCN(CC)C[C@H]1CN=C(c2ccc([N+](=O)[O-])cc2)O1`, the Activity is reported as “Active”.
For `CCN(CC)C[C@H]1COC(c2ccc([N+](=O)[O-])cc2)=N1`, the Activity was “Active”.
